Data on three sequences can be found in PMC3703767 (Virology, 2008).

In experiment [1] the test system is MNV-1. Put plainly: Mouse norovirus PPMO inhibition assay in RAW264.7 cells. The format is cell-based, murine norovirus. The method in brief:
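RAW264.7 cells (2×10^5/well) were seeded and incubated overnight, then rinsed and exposed 4 h to test compound in plain DMEM (8 replicate wells). They were rinsed again and infected with MNV-1.CW1 for 2 h at 37 °C, then kept 3 days at 37 °C. Wells were formalin-fixed and stained with crystal violet; methanol-eluted stain was read at A570. Variants used fixed compound with 10-fold virus dilutions (20–2×10^5 PFU/well), or 1.25–80 μM compound with 2×10^4 PFU/well. % lysis = ([treated]−[treated+infected])/[treated]×100.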

Experiment [2] has as its system Hu/NoV/GI.1/Norwalk virus/1968/US 5′ ORF1 sequence. Put plainly: Luciferase reporter assay, Norwalk leader. The format is biochemical, human norovirus. The following applies: target with 1 mismatch to Noro 1.1; luciferase signal. A digest of the protocol:
(§1)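 In vitro translation in nuclease-treated rabbit reticulocyte lysate. The target 5′-end leader sits upstream of firefly luciferase; RNA is T7-transcribed from NotI-cut plasmid (1 nM final). Test compound is added at 0.01–83 μM final, and reactions run 75 min at 37 °C, then are chilled on ice. Percent inhibition is calculated from luciferase signal versus no-compound reaction. Each assay was run at least twice, by two investigators in separate labs.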
(In a reporter assay the amount or activity of a reporter protein is the signal.)

Experiment [3] concerns Hu/NoV/GI.2/Southampton/1991/UK 5′ ORF1 sequence. Put plainly: Luciferase reporter assay, Southampton leader. The format is biochemical, human norovirus. The following applies: target with 0 mismatches to Noro 1.1; luciferase signal. The method in brief:
as §1

For experiment [4], the system named is Hu/NoV/GI.6/WUG1/2000/JP 5′ ORF1 sequence. Description: Luciferase reporter assay, WUG1 leader. The following applies: target with 1 mismatch to Noro 1.1; luciferase signal. The format is biochemical, human norovirus. A digest of the protocol:
as §1

Experiment [5] deals with Hu/No.V/GII.4/Lordsdale/1993/UK 5′ ORF1 sequence. Put plainly: Luciferase reporter assay, Lordsdale leader. The format is biochemical, human norovirus. The method in brief: as §1
The subject of experiment [6] is Hu/NoV/GII.12/CN2753/1998/USA 5′ ORF1 sequence. Description: Luciferase reporter assay, CN2753 leader. The format is biochemical, human norovirus. The following applies: target with 2 mismatches to Noro 1.1; luciferase signal. The method in brief:
as §1

Experiment [7] concerns Hu/NoV/GII.4/CN3050/1998/USA 5′ ORF1 sequence. Put plainly: Luciferase reporter assay, CN3050 leader. The format is biochemical, human norovirus. The method in brief: as §1
The test system of experiment [8] is Laboratory variant 1 5′ ORF1 sequence. Put plainly: Luciferase reporter assay, Laboratory variant 1 leader. The format is biochemical. A digest of the protocol: as §1
For experiment [9], the system named is Laboratory variant 2 5′ ORF1 sequence. Put plainly: Luciferase reporter assay, Laboratory variant 2 leader. The format is biochemical. The method in brief:
as §1

The test system of experiment [10] is Laboratory variant 3 5′ ORF1 sequence. Description: Luciferase reporter assay, Laboratory variant 3 leader. The format is biochemical. The method in brief:
as §1

Experiment [11] deals with Bo/NoV/GIII.1/Jena/1998/DEU 5′ ORF1 sequence. Description: Luciferase reporter assay, Jena bovine norovirus leader. The format is biochemical. A digest of the protocol: as §1
Experiment [12] has as its system Norwalk virus replicon in HG23 cells. Put plainly: PMO inhibition of norovirus protein expression in replicon cell line HG23. The format is cell-based. Particulars: 16 μM, 5-day incubation, immunofluorescence. The method in brief: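 HG23 cells (Huh-7-derived Norwalk replicon line, DMEM/10% FBS/0.25 mg/ml neomycin) received 16 μM unconjugated morpholino by nucleofection (solution L, program A020). A total of 2×10^6 cells were seeded and incubated 5 days at 37 °C. Cells were then fixed in ice-cold methanol and analysed by immunofluorescence with guinea pig antisera against Norwalk VP1 and RdRP.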

The test system is the same in experiment [13]. Description: Norwalk virus RNA in replicon-bearing HG23 cells. The format is cell-based. The following applies: 16 μM, quantitative real-time RT-PCR, data not shown. A digest of the protocol:
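HG23 replicon cells were electroporated with 16 μM test compound and incubated 5 days at 37 °C. Replicon RNA in treated and untreated cells was then quantified by single-step real-time RT-PCR with a standard curve in each run. Cycling: 45 °C 30 min, 95 °C 10 min, then 45 cycles of 95 °C 30 s, 50 °C 1 min, 72 °C 30 s.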
(In general: In antiviral work, replicon cells carry a viral genome segment that copies itself.)

Where [14] appears, read: target with 6 mismatches to Noro 1.1, luciferase signal.

CGTTGCCATCCTCATTTCAC [PPMO B]: the “dose of MNV-1 whose replication is completely inhibited” value in [1] (PPMO B 20 μM, MNV-1 20 to 2 × 10^5 PFU/well, 8 replicates) was 2 × 10^3 PFU.
For the sequence CGACGCCATCATCATTCAC [Noro 1.1], the “Outcome of in vitro assay” value is given as “Inhibition (Inhibition defined as > 60% reduction of protein synthesis, as defined by luciferase signal.)” in experiment [2]; “Inhibition (Inhibition defined as > 60% reduction of protein synthesis, as defined by luciferase signal.)” in [3]; “Inhibition (Inhibition defined as > 60% reduction of protein synthesis, as defined by luciferase signal.)” in experiment [4]; “Inhibition (Inhibition defined as > 60% reduction of protein synthesis, as defined by luciferase signal.)” in [5] (target with 2 mismatches to Noro 1.1, luciferase signal); “Inhibition (Inhibition defined as > 60% reduction of protein synthesis, as defined by luciferase signal.)” in [6]; “Inhibition (Inhibition defined as > 60% reduction of protein synthesis, as defined by luciferase signal.)” in experiment [7] (target with 3 mismatches to Noro 1.1, luciferase signal). The “Outcome of in vitro assay” value in experiment [8] (target with 4 mismatches to Noro 1.1, luciferase signal) was “Inhibition (Inhibition defined as > 60% reduction of protein synthesis, as defined by luciferase signal.)”; in experiment [9] (target with 5 mismatches to Noro 1.1, luciferase signal) it was “Inhibition (Inhibition defined as > 60% reduction of protein synthesis, as defined by luciferase signal.)”; in [10] (setting [14]), “No inhibition”; in experiment [11] (setting [14]) it was “No inhibition”. Moreover, the “inhibition of translation achieved” value in experiment [5] (GII.4 variant) and in [7] (GII.4 variant) was 100% each time. The “inhibition of translation” value in [8] (LabVar 1, 4 nucleotide changes) is “less efficiently”; in [9] (LabVar 2, 5 nucleotide changes), “less efficiently”; in experiment [10] (LabVar3, 6 nucleotide differences, data not shown), “completely failed to inhibit translation”. This sequence also displayed a maximal inhibition achieved in experiment [11] (range of concentrations tested, 0.01 to 83 μM) of at most 57%. In addition, the “Norwalk virus protein translation in HG23 cells” value in [12] is “effectively inhibited norovirus protein translation”. Moreover, the “Norwalk virus RNA level” value in [13] is recorded as “did not see a significant reduction in RNA”.
In the case of CGCAGAAGATGGCGTTGCCATCCTC [PPMO C], in [1] (20 μM PPMO, 2 × 10^4 PFU/well MNV-1), the “effectiveness in inhibiting viral replication” value turned out to be 70%. For the same sequence, the “maximal dose of MNV-1 inhibited” value in experiment [1] (PPMO C 80 μM, MNV-1 20 to 2 × 10^5 PFU/well, 8 replicates) is reported as “up to 2 × 10^5 PFU”.
